From ChEMBL document CHEMBL1137082, “Potent and selective conformationally restricted neuronal nitric oxide synthase inhibitors” (J Med Chem, 2004)

Key:
[1] = molecular target: T1, Nitric oxide synthase, inducible (Mus musculus, UniProt P29477)
T1 sequence (P29477 whole entry): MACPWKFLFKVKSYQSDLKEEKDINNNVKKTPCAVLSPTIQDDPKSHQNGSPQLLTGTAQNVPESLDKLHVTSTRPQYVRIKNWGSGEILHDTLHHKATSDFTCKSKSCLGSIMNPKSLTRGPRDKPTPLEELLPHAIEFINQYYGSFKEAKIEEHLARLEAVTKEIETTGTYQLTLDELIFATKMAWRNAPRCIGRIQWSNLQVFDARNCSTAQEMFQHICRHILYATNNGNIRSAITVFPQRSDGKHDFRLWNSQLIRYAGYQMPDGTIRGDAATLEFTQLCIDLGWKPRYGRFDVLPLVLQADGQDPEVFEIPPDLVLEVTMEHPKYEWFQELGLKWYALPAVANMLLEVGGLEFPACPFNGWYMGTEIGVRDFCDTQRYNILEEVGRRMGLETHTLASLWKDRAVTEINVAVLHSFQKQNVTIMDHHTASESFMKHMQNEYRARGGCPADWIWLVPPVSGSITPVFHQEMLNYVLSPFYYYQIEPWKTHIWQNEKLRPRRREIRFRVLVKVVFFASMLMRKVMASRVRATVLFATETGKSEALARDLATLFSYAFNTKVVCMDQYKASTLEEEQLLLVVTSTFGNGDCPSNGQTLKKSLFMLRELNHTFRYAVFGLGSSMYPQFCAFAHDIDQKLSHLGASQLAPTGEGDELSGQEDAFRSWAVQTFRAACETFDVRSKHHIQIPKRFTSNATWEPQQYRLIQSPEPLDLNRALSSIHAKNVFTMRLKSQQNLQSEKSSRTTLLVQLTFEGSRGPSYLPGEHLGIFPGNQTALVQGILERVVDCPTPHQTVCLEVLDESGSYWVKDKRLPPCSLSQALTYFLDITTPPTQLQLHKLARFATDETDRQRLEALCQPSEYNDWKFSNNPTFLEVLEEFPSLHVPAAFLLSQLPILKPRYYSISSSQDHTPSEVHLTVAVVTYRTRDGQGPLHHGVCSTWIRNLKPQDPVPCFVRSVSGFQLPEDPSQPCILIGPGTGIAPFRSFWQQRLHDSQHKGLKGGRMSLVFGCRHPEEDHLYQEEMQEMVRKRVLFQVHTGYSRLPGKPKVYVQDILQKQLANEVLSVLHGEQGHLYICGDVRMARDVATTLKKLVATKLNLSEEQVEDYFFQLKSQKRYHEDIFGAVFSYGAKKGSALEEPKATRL

[2] = molecular target: T1, Nitric oxide synthase, inducible; experiment: Inhibitory activity against inducible nitric oxide synthase (iNOS)
Nitric oxide synthase 1 [3] = molecular target: T2, Nitric oxide synthase 1 (Rattus norvegicus, UniProt P29476); experiment: Inhibitory activity against neuronal nitric oxide synthase (nNOS)
[4] = molecular target: T3, Nitric oxide synthase, inducible (Mus musculus) (UniProt P29477); experiment: Inhibitory activity against inducible nitric oxide synthase (iNOS) at 100 uM; parameters: scale not given: the % may be the effect or the level left
T3 sequence (whole entry): T1 sequence (P29477 whole entry)
Outline: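 Single-point screen against murine macrophage iNOS: enzyme residual activity measured at 100 μM inhibitor. NO formation monitored by hemoglobin capture assay with a UV/vis spectrophotometer.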

Nitric oxide synthase 1 [5] = molecular target: T2, Nitric oxide synthase 1; experiment: Binding affinity towards neuronal nitric oxide synthase (nNOS)

T2 sequence (P29476 whole entry): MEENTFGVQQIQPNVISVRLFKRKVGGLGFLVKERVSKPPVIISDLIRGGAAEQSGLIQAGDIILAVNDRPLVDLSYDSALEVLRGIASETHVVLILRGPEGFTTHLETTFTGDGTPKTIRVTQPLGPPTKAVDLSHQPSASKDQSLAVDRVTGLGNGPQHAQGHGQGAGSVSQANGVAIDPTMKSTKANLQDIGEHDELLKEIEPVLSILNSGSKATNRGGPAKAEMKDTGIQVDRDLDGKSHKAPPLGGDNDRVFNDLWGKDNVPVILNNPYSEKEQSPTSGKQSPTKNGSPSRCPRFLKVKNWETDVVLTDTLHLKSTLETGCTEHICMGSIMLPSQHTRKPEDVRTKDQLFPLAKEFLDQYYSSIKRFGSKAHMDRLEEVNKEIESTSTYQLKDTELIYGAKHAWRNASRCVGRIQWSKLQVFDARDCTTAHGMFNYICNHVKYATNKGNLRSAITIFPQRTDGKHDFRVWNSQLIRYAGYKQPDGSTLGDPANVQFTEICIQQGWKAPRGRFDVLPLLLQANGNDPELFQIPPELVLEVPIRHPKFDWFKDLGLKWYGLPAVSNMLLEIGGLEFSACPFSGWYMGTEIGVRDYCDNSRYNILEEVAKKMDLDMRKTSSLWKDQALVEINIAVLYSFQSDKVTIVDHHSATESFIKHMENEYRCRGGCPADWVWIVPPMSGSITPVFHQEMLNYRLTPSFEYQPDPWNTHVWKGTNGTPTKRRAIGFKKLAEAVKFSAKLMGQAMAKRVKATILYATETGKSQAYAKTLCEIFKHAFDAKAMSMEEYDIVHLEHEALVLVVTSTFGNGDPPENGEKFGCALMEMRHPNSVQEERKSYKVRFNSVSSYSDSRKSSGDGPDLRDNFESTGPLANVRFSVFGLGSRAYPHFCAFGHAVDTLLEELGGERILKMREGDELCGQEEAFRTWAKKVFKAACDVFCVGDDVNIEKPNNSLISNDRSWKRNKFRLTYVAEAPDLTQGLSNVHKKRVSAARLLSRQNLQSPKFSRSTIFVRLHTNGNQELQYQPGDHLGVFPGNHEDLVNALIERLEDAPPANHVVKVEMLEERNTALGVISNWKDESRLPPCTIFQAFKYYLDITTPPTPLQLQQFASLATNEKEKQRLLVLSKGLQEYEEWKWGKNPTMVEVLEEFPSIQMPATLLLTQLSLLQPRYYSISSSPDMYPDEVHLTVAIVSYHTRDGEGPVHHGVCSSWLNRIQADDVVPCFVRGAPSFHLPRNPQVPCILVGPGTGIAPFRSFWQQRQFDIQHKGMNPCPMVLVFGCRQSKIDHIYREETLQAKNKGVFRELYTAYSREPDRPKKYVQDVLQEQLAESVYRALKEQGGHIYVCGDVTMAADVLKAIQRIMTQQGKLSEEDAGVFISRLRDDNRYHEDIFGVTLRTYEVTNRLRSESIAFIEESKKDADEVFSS

Row | SMILES | Ki [1] [µM] | IC50 [2] [µM] | IC50 (Nitric oxide synthase 1 [3]) [µM] | Activity [4] [%] | Ki (Nitric oxide synthase 1 [5]) [µM]
1 | NC(=O)[C@@H]1C[C@@H](NC(=O)[C@@H](N)CCC/N=C(\N)N[N+](=O)[O-])CN1 | 29 | 65 | 0.64 | 10 | 
2 | N=C(NCCC[C@H](N)C(=O)NC1CNC(C(N)=O)C1)N[N+](=O)[O-] (single isomer, unassigned) | 199 | 441 | 9.6 | 78 | 1.1
